Here are results for nine molecules from ChEMBL document CHEMBL1126289, “Analogues of the muscarinic agent 2'-methylspiro[1-azabicyclo[2.2.2]octane-3,4'-[1,3]dioxolane]: synthesis and pharmacology” (J Med Chem, 1992).

Test [1] is filed under the species Cavia porcellus. Description: In vitro antagonistic activity on isolated guinea pig urinary bladder. It counts as functional. In a few lines:
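Bladder smooth-muscle strips from male guinea pigs (~300 g) in Krebs-Henseleit, pH 7.4, carbogen-gassed, 37 °C, ~5 mN resting tension, stabilized ≥45 min; isometric tension recorded. A control cumulative carbachol curve was run, then washout and ≥15 min rest. A fixed test-compound concentration was incubated 60 min before a second carbachol curve. Carbachol EC50s were read graphically and dose ratios calculated to give KB; 2–8 experiments.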

Test [2] is filed under the species Cavia porcellus. The test can be described thus: In vitro agonistic activity on isolated guinea pig ileum. It counts as functional. In a few lines:
(§1)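 Longitudinal ileal muscle strips from male guinea pig were held in Krebs-Henseleit (pH 7.4, carbogen) at 37 °C under about 5 mN tension and recorded isometrically. Single agonist concentrations were added, with washout and rest between each. EC50 was read graphically. Emax was expressed as percent of the carbachol maximum. Low-efficacy agents were estimated from pooled curves of at least two experiments.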

For test [3], the species on record is Cavia porcellus. Description: Maximum response relative to that elicited by carbachol in guinea pig ileum was determined. It counts as functional. Put shortly: as §1
The target of test [4] is T1, Muscarinic acetylcholine receptor M3 (Cavia porcellus, UniProt Q8VH26). The test can be described thus: Compound was evaluated for its binding affinity against Muscarinic acetylcholine receptor M3 in guinea pig parotid gland using (-)-[3H]-QNB as radioligand. The class given is tissue-based. Put shortly:
(§2)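 Male guinea pig parotid gland homogenate was prepared in 50 mM Na/K phosphate pH 7.4 with 1 mM PMSF (protein ≤0.3 mg/mL). Triplicates were incubated with 2 nM (final) (−)-[3H]QNB at 25 °C for 210 min, with nonspecific binding defined by 10 µM atropine. Samples were separated by centrifugation and counted by scintillation. Ki came from graphical IC50 corrected by the Jacobs method, from 2–3 experiments.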

Test [5] deals with T1, Muscarinic acetylcholine receptor M3. The test can be described thus: Compound was evaluated for its binding affinity against muscarinic acetylcholine receptor M3 in guinea pig parotid gland using (-)-[3H]-QNB as radioligand. The class given is tissue-based. In a few lines:
as §2

Test [6] shares this target. Description: Compound was evaluated for its binding affinity against muscarinic acetylcholine receptor M3 n guinea pig parotid gland using (-)-[3H]-QNB as radioligand. It counts as tissue-based. Put shortly:
as §2

T1 sequence (Q8VH26 whole entry): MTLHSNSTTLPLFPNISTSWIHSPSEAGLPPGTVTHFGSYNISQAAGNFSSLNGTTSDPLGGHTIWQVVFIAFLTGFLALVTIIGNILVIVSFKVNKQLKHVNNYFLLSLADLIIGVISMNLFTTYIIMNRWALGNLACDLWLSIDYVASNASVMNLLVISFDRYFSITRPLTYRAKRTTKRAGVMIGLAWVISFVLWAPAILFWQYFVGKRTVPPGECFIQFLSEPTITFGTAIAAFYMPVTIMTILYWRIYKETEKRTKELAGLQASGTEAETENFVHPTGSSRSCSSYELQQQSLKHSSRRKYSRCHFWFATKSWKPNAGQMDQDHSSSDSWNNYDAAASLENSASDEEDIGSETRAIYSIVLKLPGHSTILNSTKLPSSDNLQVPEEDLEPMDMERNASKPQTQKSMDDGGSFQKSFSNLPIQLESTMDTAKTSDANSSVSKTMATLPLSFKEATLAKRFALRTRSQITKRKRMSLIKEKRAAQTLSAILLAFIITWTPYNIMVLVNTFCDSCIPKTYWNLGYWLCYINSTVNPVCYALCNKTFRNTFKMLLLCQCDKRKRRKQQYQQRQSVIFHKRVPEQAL

A word on the EC50: it is the concentration that produces a half-maximal response. A low value points to a more potent agent. As usually defined, the Emax is the maximal effect, on the per cent scale that the assay sets. `C[N+](C)(C)CCOC(N)=O` [CARBACHOL]: the EC50 in the test filed under Cavia porcellus [1] was 1.7 µM; in the test filed under Cavia porcellus [2] it was 0.17 µM. The Emax in the test filed under Cavia porcellus [3] is 100%.
The term Kb denotes the equilibrium dissociation constant of an antagonist, usually derived from a functional assay. High values mean lower antagonist affinity, low ones higher antagonist affinity. A word on the Ki: it is the dissociation constant of the complex between target and ligand, obtained from inhibition or displacement. A lower Ki goes with tighter binding. For `C[C@@H]1CC[C@@]2(CN3CCC2CC3)O1`, in the test listed under Cavia porcellus [1], the Kb stood at 90 µM. Further, affinity in test [4] was put at a Ki of 78 µM. This molecule also displayed an EC50 in the test filed under Cavia porcellus [2] of 30 µM. The molecule further had an Emax in the test filed under Cavia porcellus [3] of 20%.
In the test listed under Cavia porcellus [1], `C[C@@H]1OC[C@@]2(CN3CCC2CC3)O1` registered a Kb of 13 µM. This molecule also had an EC50 in the test listed under Cavia porcellus [2] of 17 µM. The molecule also had a Ki in test [5] of 25 µM. The molecule further returned an Emax in the test listed under Cavia porcellus [3] of 24%.
Molecule `C[C@@H]1C[C@@]2(CO1)CN1CCC2CC1` had a Kb in the test filed under Cavia porcellus [1] of 19 µM. The same molecule showed an EC50 in the test listed under Cavia porcellus [2] of 12 µM. In test [5], the inhibitory constant (Ki) was 33 µM. In addition, the Emax in the test listed under Cavia porcellus [3] turned out to be 7%.
Taken in the same sequence, the figures for `C[C@H]1OC[C@@]2(CN3CCC2CC3)O1` were 4.8 µM, 6 µM, 15 µM and 91%.
Molecule `CC1(C)OCC2(CN3CCC2CC3)O1` (stereo not given) registered a Kb in the test filed under Cavia porcellus [1] of 41 µM. The molecule also yielded a Ki in test [6] of 39 µM. Further, the EC50 in the test listed under Cavia porcellus [2] is 22 µM. In addition, the Emax in the test listed under Cavia porcellus [3] amounted to 14%.
Consider `C1OCC2(CN3CCC2CC3)O1` (stereo not given), for which, in the test listed under Cavia porcellus [1], the Kb came to 122 µM. Besides, the EC50 in the test listed under Cavia porcellus [2] was 100 µM. In addition, the affinity in test [5], expressed as Ki, was 86 µM. In the test listed under Cavia porcellus [3], the Emax worked out at 45%.
`C[C@H]1C[C@@]2(CO1)CN1CCC2CC1`: the Kb in the test filed under Cavia porcellus [1] was found to be 30 µM. The molecule also displayed a Ki in test [4] of 26 µM. This molecule had an EC50 in the test filed under Cavia porcellus [2] of 150 µM. In the test listed under Cavia porcellus [3], this molecule registered an Emax of 25%.
`C[C@H]1CC[C@@]2(CN3CCC2CC3)O1` came in with a Kb in the test listed under Cavia porcellus [1] of 93 µM. Further, the EC50 in the test filed under Cavia porcellus [2] stood at 12 µM. For the same molecule, the inhibition constant (Ki) in test [5] worked out at 35 µM. In the test filed under Cavia porcellus [3], this molecule came in with an Emax of 29%.
